# Results from different studies.
# Each line is one published result; the experiments were not run side by side.
# Target: Calcium/calmodulin-dependent protein kinase kinase 2 (CAMKK2, Homo sapiens, UniProt Q96RR4)
Structure (SMILES),assay,setting,measurement,value
Cc1ccc(NC(=O)c2ccnc(C(F)(F)F)c2)cc1-c1cc(OCCO)nc(N2CCOCC2)c1,binding,1 µM,remaining binding,98%
C=CC(=O)N1CCC([C@@H]2CCNc3c(C(N)=O)c(-c4ccc(Oc5ccccc5)cc4)nn32)CC1,"enzyme activity, inhibitor",1 µM,inhibition,12%
C#Cc1cc(-c2cc(Nc3nc(N[C@@H](C)c4ccc(F)cn4)ncc3Cl)n[nH]2)ccc1C=O,"enzyme activity, inhibitor",0.2 µM,inhibition,57.9%
C1=C/COCc2cc(ccc2OCCN2CCCC2)Nc2nccc(n2)-c2cccc(c2)COC/1,binding,0.1 µM,remaining binding,68%
Cc1cc(O)c(-c2ccc([C@@H](C)CN(C)C)cc2)c2c1[nH]c(=O)c1sccc12,"enzyme activity, inhibitor",0.1 µM,inhibition,6.79%
CCCCC(=O)Nc1ccc(-c2ccc3ncn(CCC)c(=O)c3c2)cn1,"binding, competition with immobilised ligand",0.5 µM,remaining binding,100%
C=CC(=O)N1CCC[C@@H](n2nc(-c3ccc(Oc4ccccc4)cc3)c3c(N)ncnc32)C1,"enzyme activity, inhibitor",1 µM,inhibition,4%
COc1ccc2[nH]c3c4[nH]c5ccc(OC)cc5c4c4c(c3c2c1)C(=O)NC4=O,binding,1 µM,remaining binding,74%
